# T cruzi inh = T. cruzi replication inhibition | T. cruzi beta-gal in NIH3T3, luminescence, 90 h | inhibition, % (test concentration not listed) | hit rate 1.4% among 300,000;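 active means mean inhibition across valid replicates above about 55%, limit read from the data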;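 further: signal also drops with host cell toxicity which is not excluded here; higher percent means less beta-gal luminescence so fewer parasites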
#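 Assay system: NIH/3T3 fibroblasts plus reporter T. cruzi. Amount: NIH/3T3 cells, 5,000 per well. Buffer or medium: DMEM, 2% fetal bovine serum. Doses: compound pinned at 50 nL/well, DMSO. Schedule: ≥90 h infection period, 3 h prior cell attachment. Signal: luminescent β-galactosidase signal after 60 min lysis. Read-out: parasite load inhibition, %.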
# CSC inhib = cancer stem cell inhibition; cancer stem cell-like cells viability, luminescence; inhibition, % at 7.5 µM; hit rate 1.1% among 300,000; in the data active means inhibition above about 75%; tested in HMLE shEcad cells
# Beta cell apopt = blocks beta cell apoptosis; INS-1E cytokine-induced death, ATP luminescence, 48 h; percent of positive-control rescue, neutral wells zero; protection from apoptosis, % (concentration not given with the values); hit rate 0.8% among 300,000;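 active means Every replicate reaches about 75%, or at least half do and their mean reaches it too, limit read from the data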;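 further: higher means more ATP so stronger rescue from cytokine killing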
# Lmaj promast = inhibitors of Leishmania major promastigote growth; hit rate 9% among 200,000; Leishmania major promastigotes, resazurin fluorescence viability; inhibition, % at 10 µM; AID 1063; in the data active means inhibition above about 50%;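 further: promastigotes grown with compound for 44 hours at 28 °C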
# Mdm2 MdmX PPI = inhibitors of human Mdm2/MdmX interaction | SaOS-2 split-luciferase Mdm2/MdmX complementation, luminescence | inhibition, % at 8 µM | hit rate 3% among 330,000 | AID 485346;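 active means inhibition of at least 50% at 8 µM in the primary screen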
# Target sequence (O15151 whole entry, looked up): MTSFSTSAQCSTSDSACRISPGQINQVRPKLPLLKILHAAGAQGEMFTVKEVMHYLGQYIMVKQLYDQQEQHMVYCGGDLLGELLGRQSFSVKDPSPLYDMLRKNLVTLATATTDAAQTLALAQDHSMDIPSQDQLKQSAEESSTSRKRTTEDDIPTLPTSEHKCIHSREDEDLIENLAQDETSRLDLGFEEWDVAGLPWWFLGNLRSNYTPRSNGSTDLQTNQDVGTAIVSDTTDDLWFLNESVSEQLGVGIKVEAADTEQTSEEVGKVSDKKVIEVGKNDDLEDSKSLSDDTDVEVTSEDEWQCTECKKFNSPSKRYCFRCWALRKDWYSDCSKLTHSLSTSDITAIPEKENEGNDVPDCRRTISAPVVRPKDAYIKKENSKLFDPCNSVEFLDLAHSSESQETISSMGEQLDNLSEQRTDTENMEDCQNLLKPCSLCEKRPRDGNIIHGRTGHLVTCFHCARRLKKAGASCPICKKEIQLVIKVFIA
# Target sequence (Q00987 whole entry, looked up): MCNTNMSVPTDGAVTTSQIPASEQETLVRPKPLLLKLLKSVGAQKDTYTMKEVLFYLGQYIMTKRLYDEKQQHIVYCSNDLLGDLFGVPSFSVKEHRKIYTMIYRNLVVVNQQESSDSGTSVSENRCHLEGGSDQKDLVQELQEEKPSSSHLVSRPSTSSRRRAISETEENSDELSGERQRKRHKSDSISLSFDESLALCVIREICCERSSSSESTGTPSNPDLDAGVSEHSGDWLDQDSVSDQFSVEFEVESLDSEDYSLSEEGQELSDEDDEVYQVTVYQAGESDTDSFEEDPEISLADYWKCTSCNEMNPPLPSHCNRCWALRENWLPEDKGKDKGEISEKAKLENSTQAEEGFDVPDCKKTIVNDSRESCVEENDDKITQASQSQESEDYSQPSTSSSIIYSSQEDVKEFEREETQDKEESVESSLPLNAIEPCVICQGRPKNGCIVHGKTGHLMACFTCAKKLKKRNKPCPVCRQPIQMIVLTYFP
# SKKanGAS inh = SKKanGAS growth inhibition; hit rate 1.3% among 300,000; AID 1662; inhibition, % at 7.5 µM; S. pyogenes SKKanGAS, kanamycin growth, BacTiter-Glo, 6 h;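 active means mean replicate score, as percent of positive control median, at least 50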;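 further: strain carries kanamycin resistance gene driven by streptokinase promoter and grows in 40 µg/ml kanamycin; loss of luminescence reflects streptokinase promoter inhibition or plain growth inhibition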
# Numbers stand for hits; n = inactive; x = no result given. In the library only some 9.4% were active in any assay of this set; here they are far more common.
SMILES,T cruzi inh,CSC inhib,Beta cell apopt,Lmaj promast,Mdm2 MdmX PPI,SKKanGAS inh
CCN(CC)c1ccc([N+](=O)[O-])cc1C(=O)N1CCOCC1,n,n,n,n,n,n
O=C(NC1=C(Nc2ccc(F)cc2)C(=O)c2ccccc2C1=O)c1ccc(Cl)cc1,n,n,87,96,n,51
CC(NCc1ccc(F)cc1)C(=O)Nc1cc(S(=O)(=O)N2CCCCC2)ccc1Cl (stereo not given),n,n,n,62,n,n
CCOC(=O)C1(Cc2ccccc2C(F)(F)F)CCN(C2CCC2)CC1,n,n,n,61,n,n
O=C(NNC1=Nc2cccc3cccc1c23)c1ccccc1Br,n,n,n,52.7,n,n
CCOC(=O)c1sc2ncn(/N=C/c3ccc(O)cc3)c(=O)c2c1C,n,n,n,94,n,n
COC(=O)CN1C2=NCCCN2c2ccccc21,n,n,n,n,n,n
O=C(CC(=O)c1ccccc1)Nc1cc([N+](=O)[O-])ccc1Cl,n,n,n,x,n,n
CN(C)c1ccc(/C=C/c2nnnn2-c2ccccc2)cc1,n,x,n,56.3,n,n
Cc1nn(CC(=O)c2ccc3c(c2)OCCO3)c(=O)c(C#N)c1C,x,n,n,x,n,x
CNc1ccc(S(=O)(=O)NCC(=O)OC(C)C(=O)N(C)Cc2ccccc2)cc1[N+](=O)[O-] (stereo not given),x,n,n,x,n,x
O=C(CSc1nnc(C2CC2)n1CC1CCCO1)Nc1cccc(Cl)c1 (stereo not given),n,n,n,x,n,n
C=C1N(c2cccc(Cl)c2)C(=O)OC1(C)C,n,n,n,n,n,n
C=CCN1C2CCCC1CC(NC(=S)Nc1ccc(Cl)cc1)C2 (stereo not given),n,n,n,96.1,n,n
N#CC1=C2SCC(O)(c3ccccc3)N2C(=O)CC1c1cccs1 (stereo not given),x,x,x,90.4,x,x
COc1ccccc1C(=O)NC(=O)COC(=O)C1CC2CCCC(C1)C2=O (stereo not given),n,n,n,x,n,n
CN1CCN(C(c2ccccc2)c2ccc(Cl)cc2)CC1 (stereo not given),x,n,n,x,n,x
O=C(c1cccc2ccccc12)N1CCN(c2ccc([N+](=O)[O-])c(NCc3ccco3)c2)CC1,n,n,n,55,n,n
COc1ccc(/C=C(\NC(=O)c2cccs2)C(=O)NN)cc1OC,n,n,n,x,n,n
COc1cccc(NC(=S)N2CCN(C/C=C/c3ccccc3)CC2)c1,n,n,n,95,n,n
Cc1cc(C(=O)OCC(=O)Nc2ccccc2C#N)c(C)o1,x,x,x,x,n,x
COC(=O)c1ccccc1N/C=C/C(=O)c1ccc(Br)cc1,n,n,n,73,n,n
COc1ccc(N=C2SC(CC(=O)Nc3ccccc3)C(=O)N2CCN2CCOCC2)cc1 (stereo not given),n,n,n,55.7,n,n
CCOC(=O)N/N=C(/C)c1ccc(N2C(=O)C3CCCCC3C2=O)cc1 (stereo not given),n,n,n,n,n,n
C/C(=N\Nc1ccc(F)cc1)c1ccncc1,n,n,n,84,n,n
CC1CC(NS(=O)(=O)c2cc3c4c(c2)CCN4C(=O)CC3)CC(C)(C)C1 (stereo not given),n,n,n,x,n,n
O=C(Nc1nc2ccccc2[nH]1)c1ccc([N+](=O)[O-])cc1,n,n,n,n,n,n
COc1ccc(-n2cc(-c3ccccc3)[n+]3c2CCCCC3)cc1,81.4,n,99.1,100.1,n,n
Cc1ccc(C)n1-c1cccc(S(=O)(=O)N2CCOCC2)c1,n,n,x,n,n,n
